Screening results (PubChem)
FXIIa inh 1536 = inhibitors of human coagulation factor XIIa. purified FXIIa, Boc-QGR-AMC fluorogenic substrate, 2 h. inhibition, % at 5 µM. 220,000 compounds, 0.3% hits; in the data active = inhibition above about 40%
FXIa inh = blocks human coagulation factor XIa protease activity; P03951; purified FXIa, Boc-Glu-Ala-Arg-AMC fluorogenic substrate; inhibition, % at 5 µM; 220,000 compounds, 0.14% hits; AID 798;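 active = inhibition of at least 40%; inactive = inhibition below 40%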;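 also: fluorescence of freed AMC excited at 355 nm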
Thrombin inh = inhibitors of human thrombin; P00734; alpha-thrombin, Boc-VPR-AMC fluorogenic substrate cleavage; inhibition, % at 5 µM; 220,000 compounds, 0.26% hits;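 active = inhibition at or above 40%; inactive = inhibition below 40%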
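System: human alpha-thrombin protein; Compound dosing: one concentration per compound, 5 µM, with 0.2% DMSO; Timing: reaction at room temperature; Technique: AMC fluorescence, 355/460 nm; Controls: enzyme without compound as high, wells lacking enzyme as low.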
hK5 inh = inhibitors of human kallikrein 5 | recombinant hK5, fluorogenic AMC substrate cleavage | inhibition, % at 5 µM | 210,000 compounds, 0.59% hits | AID 873;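 active = inhibition of 40% or more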
A number is an active result; . = inactive; / = no result given. Most compounds without a hit are left out; they make up all but 1% or so of the library.

SMILES	FXIIa inh 1536	FXIa inh	Thrombin inh	hK5 inh
CC(=O)Nc1ccc(C(=O)Nc2ccc3c(c2)OCO3)cc1	.	.	.	41.4
O=C(CSc1nc2cccnc2n1Cc1ccccc1)N1CCCC1	.	.	.	46.0
Cc1ccc(NC(=O)CN(C)C(=O)c2cc3ccccc3o2)cc1	.	.	.	.
O=C(NCc1ccco1)C(=O)NCC(c1ccco1)N1CCOCC1 (stereo not given)	.	.	.	.
NNc1ccc(Cl)nn1	.	.	.	.
O=C(O)C1Sc2[nH]c(=O)sc2C2c3ccc(O)cc3OC(=O)C12 (stereo not given)	.	.	.	.
O=C(COc1ccc(S(=O)(=O)Nc2ccccc2)cc1)N1CCOCC1	.	.	53.1	.
CC(C)CCNC(=O)NC(=O)CSc1nnc(-c2ccccc2F)n1N	.	.	.	75.5
O=C(CCc1ccc(O)cc1)N/N=C/c1coc2ccccc2c1=O	.	.	58.3	.
C#CCSc1nncn1C(=O)/C=C/c1ccccc1	.	.	90	.
NC(CC(=O)O)c1ccc(Br)cc1 (stereo not given)	.	.	.	.
Cc1c(C(=O)NC(C(C)C)C(C)C)cccc1[N+](=O)[O-]	.	.	.	.
CC(C)COc1cccc(C(=O)NC(=S)Nc2cccc(NC(=O)c3ccccc3Cl)c2)c1	.	.	.	41.7
O=C(CCNC(=O)c1ccccc1Cl)Nc1ccc2c(c1)OCO2	.	.	.	.
CC1CCCCN1S(=O)(=O)c1coc(C(N)=O)c1 (stereo not given)	.	.	.	41.7
CCCCNC(=O)C1C2C=CC3(CN(Cc4ccc(C)cc4)C(=O)C13)O2 (stereo not given)	.	.	.	.
COc1ccc(NS(=O)(=O)c2ccc(OCC(=O)N3CCOCC3)cc2)cc1	.	.	.	.
COc1ccccc1-c1nnc(NC(=O)C(C)SC2=NCCS2)s1 (stereo not given)	.	.	.	52.6
Cc1ccc(OCc2n[nH]c(=S)n2N)cc1C	.	.	101.1	.
O=C1CC(Nc2ccccc2)C(=O)N1c1ccc(N2CCOCC2)cc1 (stereo not given)	.	.	.	45
CC(=O)NC(CC(=O)NC1CCCCCC1)c1ccccc1 (stereo not given)	.	.	.	.
Cc1ccc(S(=O)(=O)N(Cc2ccccc2)c2ccccc2C(=O)NCc2ccco2)cc1	47	.	.	.
COc1ccccc1N1CCN(C/C(O)=C(\C#N)c2nc(-c3ccccc3)cs2)CC1	43.2	.	.	.
Cc1ccc(CN2CC34C=CC(O3)C(C(=O)NCc3ccco3)C4C2=O)cc1 (stereo not given)	.	.	.	156.0
CC1(C)CC(=O)C2=C(C1)N(c1cccc(Cl)c1)C(=O)NC2(C(F)(F)F)C(F)(F)F	.	.	.	.
SMILES	FXIIa inh 1536	FXIa inh	Thrombin inh	hK5 inh
Cc1oc(S(=O)(=O)N2CCOCC2)cc1C(=O)Nc1ccc(Cl)cc1	.	.	.	.
COc1ccc(S(=O)(=O)NCCOc2cccc3cccnc23)cc1OC	.	42	.	.
COc1ccc(C)cc1S(=O)(=O)Nc1ccncc1	.	.	.	.
COc1ccc(C(=S)N2CCN(c3cccc(Cl)c3)CC2)cc1	.	.	.	.
O=C(NC(CSSCC(NC(=O)c1ccccc1)C(=O)O)C(=O)O)c1ccccc1 (stereo not given)	.	.	.	.
Cc1ccc(NC(=O)NCc2ccc3c(c2)OCO3)cc1	74.9	.	.	.
NC(=O)c1c(NC(=O)C2CCCO2)sc2c1CCC2 (stereo not given)	50.4	.	.	.
CCC(CC)=C(C#N)C(=O)NC1CCCCC1	.	.	.	.
COc1ccc(/C=c2\s/c(=C\C(=O)C(C)(C)C)[nH]c2=O)cc1O	.	.	.	.
Cn1c(SCc2ccccn2)nc2c1c(=O)[nH]c(=O)n2C	.	.	.	.
CCOC(=O)c1c(NC(=O)CSc2nc3ccccc3s2)sc(C(C)=O)c1C	.	.	.	47.3
O=c1[nH]c2cc3c(cc2cc1CN(Cc1nnnn1CC1CCCO1)C1CCCCC1)OCO3 (stereo not given)	.	.	.	54.1
Cc1occc1C(=O)Nc1cccc(C(=O)O)c1	.	.	.	.
Cc1c(C)c(C)c(CO/N=C/c2cccs2)c(C)c1C	.	.	.	.
Nc1c(C(=O)Nc2ccccc2F)sc2nc(-c3cccnc3)ccc12	.	.	.	.
Cc1cc(C)n2nc(S(=O)(=O)N(C)c3ccccc3)nc2n1	.	.	.	55
CN1CC2(Cc3c1ccc1ccccc31)C(=O)OC(C)(C)OC2=O	.	.	.	.
Cc1cc(C)nc(-n2nc(C)cc2Nc2ccccc2)n1	.	.	104	54
COc1ccc(CN2CCN(C(=O)C3CCC(CNS(=O)(=O)c4ccccc4)CC3)CC2)c(OC)c1OC (stereo not given)	101.3	.	.	.
O=C(c1nc2ccccc2s1)N1CCSCC1	.	.	.	.
Cc1ccc(C(c2nnnn2CC2CCCO2)N2CCN(c3cccc(C)c3C)CC2)cc1 (stereo not given)	.	.	.	.
O=C(c1cc(Cl)nc2ccccc12)N1CCc2ccccc2C1	.	41.9	.	.
